{
  "source": "ChEMBL document CHEMBL4689842",
  "about": "“EUbOPEN Chemogenomics Library wave 1” (2021)",
  "test_system": "U2OS",
  "experiment": "Multiplex assay against U2OS",
  "format": "toxicity, cell-based",
  "conditions": "human",
  "outline": "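Per cents of healthy-nucleus cells form the tubulin, mitochondrial-mass and membrane-permeability phenotype values. Live cells were stained at seeding with Hoechst33342, BioTracker Green Microtubule Cytoskeleton Dye, MitoTracker Red and Annexin V Alexa Fluor 680. After compound addition they were imaged on a CQ1 microscope at 37°C and 5% CO2, and CellPathfinder machine-learning gating split them into Hoechst high-intensity objects or normal cells, normal cells into healthy, pyknosed or fragmented nuclei, and pyknosed cells into mitotic or apoptotic.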",
  "key": {"[1]": {"conditions": "12 h, 1 µM, compound concentration 1 uM, replicate 1"}, "[2]": {"conditions": "12 h, 1 µM, compound concentration 1 uM, replicate 2"}, "[3]": {"conditions": "12 h, 10 µM, compound concentration 10 uM, replicate 1"}, "[4]": {"conditions": "12 h, 10 µM, compound concentration 10 uM, replicate 2"}, "[5]": {"conditions": "24 h, 1 µM, compound concentration 1 uM, replicate 1"}, "[6]": {"conditions": "24 h, 1 µM, compound concentration 1 uM, replicate 2"}, "[7]": {"conditions": "24 h, 10 µM, compound concentration 10 uM, replicate 1"}, "[8]": {"conditions": "24 h, 10 µM, compound concentration 10 uM, replicate 2"}, "[9]": {"conditions": "48 h, 10 µM, compound concentration 10 uM, replicate 1"}, "[10]": {"conditions": "48 h, 10 µM, compound concentration 10 uM, replicate 2"}},
  "note": "Values joined by “and” are separate entries in the source; they are usually repeats but may differ in a detail not shown here. Identical values can stand only once.",
  "data": [
    {"compound": "Cl.O=C(c1ccc(Nc2nccc(-c3cc4ccccc4s3)n2)cc1)N1CCC(N2CCCC2)CC1", "values": [
      {"measurement": "Population Apoptotic (%)", "setting": "[1]", "result": 31, "unit": "%"},
      {"measurement": "Population Fragmented Nuclei (%)", "setting": "[1]", "result": 8, "unit": "%"},
      {"measurement": "Population Healthy Nuclei (%)", "setting": "[1]", "result": 80, "unit": "%"},
      {"measurement": "Population Hoechst High Intensity Objects (%)", "setting": "[1]", "result": 1, "unit": "%"},
      {"measurement": "Population Membrane Permeable-Phenotype (%)", "setting": "[1]", "result": 18, "unit": "%"},
      {"measurement": "Population Mitochondria Different-Phenotype (%)", "setting": "[1]", "result": 11, "unit": "%"},
      {"measurement": "Population Mitotic Cells (%)", "setting": "[1]", "result": 68, "unit": "%"},
      {"measurement": "Population Normal (%)", "setting": "[1]", "result": 98, "unit": "%"},
      {"measurement": "Population Pyknosed Nuclei (%)", "setting": "[1]", "result": 11, "unit": "%"},
      {"measurement": "Population Tubulin-Different-Phenotype (%)", "setting": "[1]", "result": 18, "unit": "%"},
      {"measurement": "Total Cell Count", "setting": "[1]", "result": 145},
      {"measurement": "Population Apoptotic (%)", "setting": "[2]", "result": 0, "unit": "%"},
      {"measurement": "Population Fragmented Nuclei (%)", "setting": "[2]", "result": 20, "unit": "%"},
      {"measurement": "Population Healthy Nuclei (%)", "setting": "[2]", "result": 75, "unit": "%"},
      {"measurement": "Population Hoechst High Intensity Objects (%)", "setting": "[2]", "result": 25, "unit": "%"},
      {"measurement": "Population Membrane Permeable-Phenotype (%)", "setting": "[2]", "result": 13, "unit": "%"},
      {"measurement": "Population Mitochondria Different-Phenotype (%)", "setting": "[2]", "result": 19, "unit": "%"},
      {"measurement": "Population Mitotic Cells (%)", "setting": "[2]", "result": 100, "unit": "%"},
      {"measurement": "Population Normal (%)", "setting": "[2]", "result": 74, "unit": "%"},
      {"measurement": "Population Pyknosed Nuclei (%)", "setting": "[2]", "result": 4, "unit": "%"},
      {"measurement": "Population Tubulin-Different-Phenotype (%)", "setting": "[2]", "result": 19, "unit": "%"},
      {"measurement": "Total Cell Count", "setting": "[2]", "result": 110},
      {"measurement": "Population Apoptotic (%)", "setting": "[3]", "result": "68% and 85%"},
      {"measurement": "Population Fragmented Nuclei (%)", "setting": "[3]", "result": "15% and 25%"},
      {"measurement": "Population Healthy Nuclei (%)", "setting": "[3]", "result": 6, "unit": "%"},
      {"measurement": "Population Hoechst High Intensity Objects (%)", "setting": "[3]", "result": "5% and 7%"},
      {"measurement": "Population Membrane Permeable-Phenotype (%)", "setting": "[3]", "result": "46% and 76%"},
      {"measurement": "Population Mitochondria Different-Phenotype (%)", "setting": "[3]", "result": 92, "unit": "%"},
      {"measurement": "Population Mitotic Cells (%)", "setting": "[3]", "result": "31% and 14%"},
      {"measurement": "Population Normal (%)", "setting": "[3]", "result": "94% and 92%"},
      {"measurement": "Population Pyknosed Nuclei (%)", "setting": "[3]", "result": "77% and 66%"},
      {"measurement": "Total Cell Count", "setting": "[3]", "result": "174 and 176"},
      {"measurement": "Population Apoptotic (%)", "setting": "[4]", "result": "93% and 70%"},
      {"measurement": "Population Fragmented Nuclei (%)", "setting": "[4]", "result": "35% and 26%"},
      {"measurement": "Population Healthy Nuclei (%)", "setting": "[4]", "result": "7% and 13%"},
      {"measurement": "Population Membrane Permeable-Phenotype (%)", "setting": "[4]", "result": "50% and 54%"},
      {"measurement": "Population Mitochondria Different-Phenotype (%)", "setting": "[4]", "result": "100% and 81%"},
      {"measurement": "Population Normal (%)", "setting": "[4]", "result": "78% and 93%"},
      {"measurement": "Population Pyknosed Nuclei (%)", "setting": "[4]", "result": "57% and 60%"},
      {"measurement": "Population Tubulin-Different-Phenotype (%)", "setting": "[4]", "result": "100% and 90%"},
      {"measurement": "Total Cell Count", "setting": "[4]", "result": 73},
      {"measurement": "Population Apoptotic (%)", "setting": "[5]", "result": 38, "unit": "%"},
      {"measurement": "Population Fragmented Nuclei (%)", "setting": "[5]", "result": 10, "unit": "%"},
      {"measurement": "Population Healthy Nuclei (%)", "setting": "[5]", "result": 81, "unit": "%"},
      {"measurement": "Population Hoechst High Intensity Objects (%)", "setting": "[5]", "result": 3, "unit": "%"},
      {"measurement": "Population Membrane Permeable-Phenotype (%)", "setting": "[5]", "result": 19, "unit": "%"},
      {"measurement": "Population Mitochondria Different-Phenotype (%)", "setting": "[5]", "result": 16, "unit": "%"},
      {"measurement": "Population Mitotic Cells (%)", "setting": "[5]", "result": 61, "unit": "%"},
      {"measurement": "Population Normal (%)", "setting": "[5]", "result": 96, "unit": "%"},
      {"measurement": "Population Pyknosed Nuclei (%)", "setting": "[5]", "result": 8, "unit": "%"},
      {"measurement": "Population Tubulin-Different-Phenotype (%)", "setting": "[5]", "result": 14, "unit": "%"},
      {"measurement": "Total Cell Count", "setting": "[5]", "result": 148},
      {"measurement": "Population Apoptotic (%)", "setting": "[6]", "result": 44, "unit": "%"},
      {"measurement": "Population Fragmented Nuclei (%)", "setting": "[6]", "result": 25, "unit": "%"},
      {"measurement": "Population Healthy Nuclei (%)", "setting": "[6]", "result": 68, "unit": "%"},
      {"measurement": "Population Hoechst High Intensity Objects (%)", "setting": "[6]", "result": 14, "unit": "%"},
      {"measurement": "Population Membrane Permeable-Phenotype (%)", "setting": "[6]", "result": 12, "unit": "%"},
      {"measurement": "Population Mitochondria Different-Phenotype (%)", "setting": "[6]", "result": 11, "unit": "%"},
      {"measurement": "Population Mitotic Cells (%)", "setting": "[6]", "result": 55, "unit": "%"},
      {"measurement": "Population Normal (%)", "setting": "[6]", "result": 85, "unit": "%"},
      {"measurement": "Population Pyknosed Nuclei (%)", "setting": "[6]", "result": 5, "unit": "%"},
      {"measurement": "Population Tubulin-Different-Phenotype (%)", "setting": "[6]", "result": 13, "unit": "%"},
      {"measurement": "Total Cell Count", "setting": "[6]", "result": 97},
      {"measurement": "Population Apoptotic (%)", "setting": "[7]", "result": "94% and 98%"},
      {"measurement": "Population Fragmented Nuclei (%)", "setting": "[7]", "result": "31% and 18%"},
      {"measurement": "Population Healthy Nuclei (%)", "setting": "[7]", "result": "4% and 9%"},
      {"measurement": "Population Hoechst High Intensity Objects (%)", "setting": "[7]", "result": "12% and 23%"},
      {"measurement": "Population Membrane Permeable-Phenotype (%)", "setting": "[7]", "result": 100, "unit": "%"},
      {"measurement": "Population Mitochondria Different-Phenotype (%)", "setting": "[7]", "result": "100% and 80%"},
      {"measurement": "Population Mitotic Cells (%)", "setting": "[7]", "result": "5% and 1%"},
      {"measurement": "Population Normal (%)", "setting": "[7]", "result": "87% and 76%"},
      {"measurement": "Population Pyknosed Nuclei (%)", "setting": "[7]", "result": "63% and 71%"},
      {"measurement": "Population Tubulin-Different-Phenotype (%)", "setting": "[7]", "result": 100, "unit": "%"},
      {"measurement": "Total Cell Count", "setting": "[7]", "result": "171 and 213"},
      {"measurement": "Population Apoptotic (%)", "setting": "[8]", "result": 100, "unit": "%"},
      {"measurement": "Population Fragmented Nuclei (%)", "setting": "[8]", "result": "36% and 26%"},
      {"measurement": "Population Healthy Nuclei (%)", "setting": "[8]", "result": 16, "unit": "%"},
      {"measurement": "Population Hoechst High Intensity Objects (%)", "setting": "[8]", "result": "14% and 31%"},
      {"measurement": "Population Mitotic Cells (%)", "setting": "[8]", "result": 0, "unit": "%"},
      {"measurement": "Population Normal (%)", "setting": "[8]", "result": "85% and 68%"},
      {"measurement": "Population Pyknosed Nuclei (%)", "setting": "[8]", "result": "59% and 58%"},
      {"measurement": "Population Tubulin-Different-Phenotype (%)", "setting": "[8]", "result": 87, "unit": "%"},
      {"measurement": "Total Cell Count", "setting": "[8]", "result": "192 and 76"},
      {"measurement": "Population Apoptotic (%)", "setting": "[9]", "result": 98, "unit": "%"},
      {"measurement": "Population Fragmented Nuclei (%)", "setting": "[9]", "result": 32, "unit": "%"},
      {"measurement": "Population Healthy Nuclei (%)", "setting": "[9]", "result": 6, "unit": "%"},
      {"measurement": "Population Hoechst High Intensity Objects (%)", "setting": "[9]", "result": 26, "unit": "%"},
      {"measurement": "Population Membrane Permeable-Phenotype (%)", "setting": "[9]", "result": 75, "unit": "%"},
      {"measurement": "Population Mitochondria Different-Phenotype (%)", "setting": "[9]", "result": 100, "unit": "%"},
      {"measurement": "Population Mitotic Cells (%)", "setting": "[9]", "result": 1, "unit": "%"},
      {"measurement": "Population Normal (%)", "setting": "[9]", "result": 73, "unit": "%"},
      {"measurement": "Population Pyknosed Nuclei (%)", "setting": "[9]", "result": 61, "unit": "%"},
      {"measurement": "Population Tubulin-Different-Phenotype (%)", "setting": "[9]", "result": 100, "unit": "%"},
      {"measurement": "Total Cell Count", "setting": "[9]", "result": 154},
      {"measurement": "Population Apoptotic (%)", "setting": "[10]", "result": 100, "unit": "%"},
      {"measurement": "Population Fragmented Nuclei (%)", "setting": "[10]", "result": 28, "unit": "%"},
      {"measurement": "Population Healthy Nuclei (%)", "setting": "[10]", "result": 50, "unit": "%"},
      {"measurement": "Population Hoechst High Intensity Objects (%)", "setting": "[10]", "result": 44, "unit": "%"},
      {"measurement": "Population Membrane Permeable-Phenotype (%)", "setting": "[10]", "result": 100, "unit": "%"},
      {"measurement": "Population Mitotic Cells (%)", "setting": "[10]", "result": 0, "unit": "%"},
      {"measurement": "Population Normal (%)", "setting": "[10]", "result": 55, "unit": "%"},
      {"measurement": "Population Pyknosed Nuclei (%)", "setting": "[10]", "result": 21, "unit": "%"},
      {"measurement": "Total Cell Count", "setting": "[10]", "result": 77}
    ]}
  ]
}
